Source: ChEMBL document CHEMBL4732111, “A greener protocol for the synthesis of phosphorochalcogenoates: Antioxidant and free radical scavenging activities” (Eur J Med Chem, 2021)

Tests used:
[1] = Antioxidant activity assessed as ferric ion reducing activity by measuring absorbance at 100 uM measured after 40 mins by FRAP assay (reference value: 0.11 +/- 0.02); assay type: functional
In short: (§1)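 Compounds at 10–500 µM mixed with FRAP reagent (FeCl3, triazine and sodium acetate buffer pH 3.2; 10:1:1). Incubated 40 min at 37 °C in the dark; absorbance reported. Vehicle and Trolox 10 µM as controls. Mean ± SEM, n = 3; one-way ANOVA with Tukey versus vehicle.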

[2] = Ex vivo antioxidant activity in Swiss mouse assessed as inhibition of canola oil-induced lipid peroxidation in brain by measuring TBARS level at 10 mg/kg, ig measured after 30 mins (reference value: 91.91 +/- 9.38 /g); assay type: functional; conditions: 0.5 h
Brain [3] = test: Antioxidant activity in Swiss mouse brain cerebral tissue assessed as inhibition of SNP-induced lipid peroxidation by measuring TBARS level at 100 uM incubated for 1 hr relative to control; assay type: functional, tissue-based; parameters: scale not given: the % may be the effect or the level left
In short: (§2)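 Whole brain of male adult Swiss mice homogenized in cold 50 mM Tris-HCl pH 7.4 (1/5 w/v) and spun 2400 g, 10 min, 4 °C; supernatant S1 used. Peroxidation induced with sodium nitroprusside in the presence of compound. Then SDS 8.1%, TBA 0.8% and acetic acid/HCl pH 3.4 added, heated 95 °C for 2 h; MDA measured as marker. Trolox 10 µM as positive control. n = 3; one-way ANOVA with Tukey versus induced.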

[4] = Antioxidant activity assessed as ABTS radical scavenging activity at 500 uM relative to control; assay type: functional
In short: (§3)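 Compounds at 10–500 µM mixed with ABTS•+ solution; scavenging read as fall in absorbance at 734 nm, expressed as percent scavenging relative to vehicle. Trolox 10 µM as positive control. Mean ± SEM, n = 3; one-way ANOVA with Tukey.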

[5] = Antioxidant activity assessed as ferric ion reducing activity by measuring absorbance at 10 uM measured after 40 mins by FRAP assay (reference value: 0.11 +/- 0.02); assay type: functional; in short: as §1
[6] = Ex vivo antioxidant activity in Swiss mouse assessed as inhibition of canola oil-induced glutathione peroxidase activity in brain by measuring oxidation of NADPH at 10 mg/kg, ig measured after 30 mins by spectrophotometric method (reference value: 12.8 +/- 2.28 nmol/g); assay type: functional; conditions: 0.5 h
In short: (§4)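 Swiss mice dosed orally at 10 mg/kg (vehicle canola oil); brain S1 prepared 30 min later. SOD measured as inhibition of epinephrine autoxidation in Na2CO3 50 mM pH 10.3 at 480 nm, one unit = 50% inhibition at 26 °C. GPx measured as NADPH decay coupled to glutathione reductase with H2O2 and GSH. Mean ± SEM, 6 mice per group; Student's t-test.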

Brain [7] = test: Antioxidant activity in Swiss mouse brain cerebral tissue assessed as inhibition of sodium azide-induced reactive species production by measuring fluorescence unit at 10 uM by DCHF-DA dye based spectrofluorimetric method (reference value: 139 +/- 26.8 U); assay type: functional
[8] = Antioxidant activity assessed as DPPH radical scavenging activity at 10 uM incubated for 30 mins under dark condition relative to control; assay type: functional
In short: (§5)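 Compounds at 10–500 µM mixed with ethanolic DPPH solution. Incubated 30 min at 30 °C in the dark, then absorbance read at 517 nm. Scavenging expressed as percent relative to vehicle; Trolox 10 µM as positive control. Mean ± SEM, n = 3; one-way ANOVA with Tukey.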

Brain [9] = test: Antioxidant activity in Swiss mouse brain cerebral tissue assessed as inhibition of SNP-induced lipid peroxidation by measuring TBARS level at 10 uM incubated for 1 hr relative to control; assay type: functional, tissue-based; parameters: scale not given: the % may be the effect or the level left; in short: as §2
[10] = Toxicity in Swiss mouse assessed as change in plasma urea level at 10 mg/kg, ig measured after 30 mins (reference value: 90.31 +/- 0.74 mg/dl); assay type: organism-based; conditions: in vivo, po, 0.5 h
In short: (§6)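 Swiss mice dosed intragastrically at 10 mg/kg (control canola oil 10 mL/kg). After 30 min, blood taken by heart puncture into heparin under light isoflurane anesthesia. Plasma obtained at 200 g for 10 min, hemolyzed samples discarded. ALT, AST, urea and creatinine measured with commercial kits. 5–6 mice per group; Student's t-test.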

[11] = Toxicity in Swiss mouse assessed as change in plasma creatinine level at 10 mg/kg, ig measured after 30 mins (reference value: 1.77 +/- 0.05 mg/dl); assay type: organism-based; conditions: in vivo, po, 0.5 h; in short: as §6
[12] = Antioxidant activity assessed as ABTS radical scavenging activity at 50 uM relative to control; assay type: functional; in short: as §3
[13] = Ex vivo antioxidant activity in Swiss mouse assessed as inhibition of canola oil-induced lipid peroxidation in liver by measuring TBARS level at 10 mg/kg, ig measured after 30 mins (reference value: 271.5 +/- 43.88 /g); assay type: functional; conditions: 0.5 h
[14] = Antioxidant activity assessed as DPPH radical scavenging activity at 100 uM incubated for 30 mins under dark condition relative to control; assay type: functional; in short: as §5
Brain [15] = test: Antioxidant activity in Swiss mouse brain cerebral tissue assessed as inhibition of SNP-induced lipid peroxidation by measuring TBARS level at 50 uM incubated for 1 hr relative to control; assay type: functional, tissue-based; parameters: scale not given: the % may be the effect or the level left; in short: as §2
Brain [16] = test: Antioxidant activity in Swiss mouse brain cerebral tissue assessed as inhibition of sodium azide-induced reactive species production by measuring fluorescence unit at 100 uM by DCHF-DA dye based spectrofluorimetric method (reference value: 139 +/- 26.8 U); assay type: functional
[17] = Antioxidant activity assessed as DPPH radical scavenging activity at 500 uM incubated for 30 mins under dark condition relative to control; assay type: functional; in short: as §5
[18] = Toxicity in Swiss mouse assessed as change in plasma AST level at 10 mg/kg, ig measured after 30 mins (reference value: 148 +/- 8.08 […]); assay type: organism-based; conditions: in vivo, po, 0.5 h; in short: as §6
[19] = Antioxidant activity assessed as ferric ion reducing activity by measuring absorbance at 50 uM measured after 40 mins by FRAP assay (reference value: 0.11 +/- 0.02); assay type: functional; in short: as §1
[20] = Ex vivo antioxidant activity in Swiss mouse assessed as inhibition of canola oil-induced superoxide dismutase activity in brain by measuring SOD activity at 10 mg/kg, ig measured after 30 mins by spectrophotometric method (reference value: 25.44 +/- 4.12 U/min); assay type: functional; conditions: 0.5 h; in short: as §4
[21] = Toxicity in Swiss mouse assessed as change in plasma ALT level at 10 mg/kg, ig measured after 30 mins (reference value: 110.90 +/- 12.4 IU/L); assay type: organism-based; conditions: in vivo, po, 0.5 h; in short: as §6
[22] = Ex vivo antioxidant activity in Swiss mouse assessed as inhibition of canola oil-induced lipid peroxidation in kidney by measuring TBARS level at 10 mg/kg, ig measured after 30 mins (reference value: 438.20 +/- 27.59 /g); assay type: functional; conditions: 0.5 h
[23] = Antioxidant activity assessed as ferric ion reducing activity by measuring absorbance at 500 uM measured after 40 mins by FRAP assay (reference value: 0.11 +/- 0.02); assay type: functional; in short: as §1
[24] = Antioxidant activity assessed as ABTS radical scavenging activity at 10 uM relative to control; assay type: functional; in short: as §3
[25] = Antioxidant activity assessed as ABTS radical scavenging activity at 100 uM relative to control; assay type: functional; in short: as §3
[26] = Antioxidant activity assessed as DPPH radical scavenging activity at 50 uM incubated for 30 mins under dark condition relative to control; assay type: functional; in short: as §5
Brain [27] = test: Antioxidant activity in Swiss mouse brain cerebral tissue assessed as inhibition of sodium azide-induced reactive species production by measuring fluorescence unit at 50 uM by DCHF-DA dye based spectrofluorimetric method (reference value: 139 +/- 26.8 U); assay type: functional
Brain [28] = test: Antioxidant activity in Swiss mouse brain cerebral tissue assessed as inhibition of SNP-induced lipid peroxidation by measuring TBARS level at 500 uM incubated for 1 hr relative to control; assay type: functional, tissue-based; parameters: scale not given: the % may be the effect or the level left; in short: as §2
Brain [29] = test: Antioxidant activity in Swiss mouse brain cerebral tissue assessed as inhibition of sodium azide-induced reactive species production by measuring fluorescence unit at 500 uM by DCHF-DA dye based spectrofluorimetric method (reference value: 139 +/- 26.8 U); assay type: functional
[30] = Stability of compound exposed to blue LED light using DMSO as solvent measured after 24 hrs; assay type: physicochemical
[31] = Stability of compound exposed to blue LED light using DCM as solvent measured after 24 hrs; assay type: physicochemical
[32] = Stability of compound in Na2CO3 measured after 24 hrs; assay type: physicochemical
[33] = Stability of compound exposed to blue LED light using EtOH as solvent measured after 24 hrs; assay type: physicochemical
[34] = Stability of compound in TsOH measured after 24 hrs; assay type: physicochemical
[35] = Stability of compound exposed to blue LED light using DCM as solvent assessed as parent compound remaining measured after 2 hrs by 31P-[1H] NMR spectroscopy; assay type: physicochemical; conditions: DCM solution exposed to blue LED light, read-out: Stabilty
[36] = Drug metabolism in TsOH assessed as tetraethyl diphosphate formation measured after 2 hrs by 31P-[1H] NMR spectroscopy

| SMILES | Activity [1] | Activity [2] | Activity [5] | Activity [6] | Activity (Brain [7]) | Activity [8] | Activity (Brain [9]) | Activity [10] | Activity [11] | Activity [12] | Activity [13] | Activity [14] | Activity [17] | Activity [18] | Activity [19] | Activity [20] | Activity [21] | Activity [22] | Activity [23] | Activity [24] | also measured |
| --- | --- | --- | --- | --- | --- | --- | --- | --- | --- | --- | --- | --- | --- | --- | --- | --- | --- | --- | --- | --- | --- |
| COc1ccc([Se]P(=O)(OC)OC)cc1 | 0.19 | 64.64 g⁻¹ | 0.16 | 4.98 nmol/g | 94 U | 3.72% | 87.6% | 74.39 mg/dL | 2.36 mg/dL | 8.6% | 280.8 g⁻¹ | 11.9% | 19.1% | 151 IU/L | 0.16 | 13.47 U/min | 119.5 IU/L | 422.5 g⁻¹ | 0.26 | 6.76% | Activity (Brain [3]): 78.1%; Activity [4]: 19.8%; Activity (Brain [15]): 78.6%; Activity (Brain [16]): 67.2 U; Activity [25]: 6.91%; Activity [26]: 6.95%; Activity (Brain [27]): 94.1 U; Activity (Brain [28]): 58% |
| COP(=O)(OC)[Se]c1ccccc1 | 0.12 | 87.34 g⁻¹ | 0.11 | 7.18 nmol/g | 71.5 U | 5.53% | 84.7% | 80.3 mg/dL | 1.78 mg/dL | 10.3% | 326 g⁻¹ | 4.68% | 21.9% | 151.2 IU/L | 0.12 | 25.94 U/min | 117.4 IU/L | 676.6 g⁻¹ | 0.16 | 5.02% | Activity (Brain [3]): 85.9%; Activity (Brain [15]): 80.6%; Activity [26]: 7.83%; Activity (Brain [28]): 79.8% |
| COP(=O)(OC)[Se]c1ccc(C)cc1 | 0.17 | 54.79 g⁻¹ | 0.14 | 7.48 nmol/g | 70.3 U | 12.2% | 73% | 80.24 mg/dL | 1.96 mg/dL | 12.5% | 199.9 g⁻¹ | 9.87% | 3.62% | 147.4 IU/L | 0.17 | 7.37 U/min | 119 IU/L | 455.4 g⁻¹ | 0.29 | 11.5% | Activity (Brain [29]): 62.7 U; Activity (Brain [16]): 70.1 U; Activity [25]: 29.9%; Activity [26]: 6.83%; Activity (Brain [27]): 84.9 U |
| O=P(OCc1ccccc1)(OCc1ccccc1)[Se]c1ccccc1 | 0.4 | 83 g⁻¹ | 0.16 | 6.39 nmol/g | 61.7 U | 2.19% | 59.5% | 98.59 mg/dL | 1.52 mg/dL | 3.06% | 263.8 g⁻¹ | 3.72% | 5.04% | 155.3 IU/L | 0.23 | 17.54 U/min | 138.1 IU/L | 580.5 g⁻¹ | 1.02 | 3.85% | Activity [4]: 12.4%; Activity [25]: 1.86%; Activity [26]: 3.94% |
| CCOP(=O)(OCC)[Se]c1ccccc1 |  |  |  |  |  |  |  |  |  |  |  |  |  |  |  |  |  |  |  |  | Stabilty [30]: Stable; Stabilty [31]: Stable; Stabilty [32]: Stable; Stabilty [33]: Stable; Stabilty [34]: Stable |
| CCCCOP(=O)(OCCCC)[Se]c1ccccc1 | 0.15 | 87.71 g⁻¹ | 0.11 | 5.5 nmol/g | 98.3 U | 6.14% | 79.3% | 105 mg/dL | 1.75 mg/dL | 8.76% | 249.4 g⁻¹ | 12.2% | 7.38% | 159.3 IU/L | 0.15 | 23.85 U/min | 140 IU/L | 371 g⁻¹ | 0.3 | 1.92% | Activity (Brain [3]): 90.4%; Activity [4]: 2.34%; Activity (Brain [15]): 83.8%; Activity (Brain [16]): 61.4 U; Activity [25]: 3.84%; Activity [26]: 18.4%; Activity (Brain [27]): 76.1 U; Activity (Brain [28]): 57% |
| CCOP(=O)(OCC)[Te]c1ccccc1 |  |  |  |  |  |  |  |  |  |  |  |  |  |  |  |  |  |  |  |  | remaining at 2 h [35]: 20%; Drug metabolism [36]: Metabolite detected |
| Cc1c(C)c2c(c(C)c1O)CCC(C)(C(=O)O)O2 (stereo not given) [TROLOX] |  |  | 0.39 |  | 99 U | 93.5% | 29.8% |  |  |  |  |  |  |  |  |  |  |  |  | 94.3% |  |
